Compound activity: PubChem BioAssay, Johns Hopkins Ion Channel Center
MrgX1 PAM: allosterically activates human MrgX1 receptor signaling; Q96LB2; MrgX1-HEK293, Fluo-4 calcium flux, FDSS; stronger effect = higher value; B-score at 10 µM; 0.63% of 310,000 active; AID 588675;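 active = plate-corrected calcium response at least 3 library SD above typical, normal starting fluorescence, not activating the receptor alone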;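 also: compound read alongside a low EC10 to EC30 dose of BAM8-22 agonist; peak minus trough fluorescence over baseline measured at the second addition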
Target sequence (Q96LB2 whole entry, looked up): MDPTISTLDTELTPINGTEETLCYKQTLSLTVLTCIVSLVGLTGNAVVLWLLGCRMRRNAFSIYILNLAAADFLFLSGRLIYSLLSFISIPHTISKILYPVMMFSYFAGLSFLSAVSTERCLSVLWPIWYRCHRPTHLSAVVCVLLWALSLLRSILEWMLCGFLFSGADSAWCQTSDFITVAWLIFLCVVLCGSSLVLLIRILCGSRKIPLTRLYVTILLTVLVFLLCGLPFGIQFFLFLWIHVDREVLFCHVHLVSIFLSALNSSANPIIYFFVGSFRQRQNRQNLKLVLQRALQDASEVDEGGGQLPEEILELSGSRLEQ
MrgX1 ag: human MrgX1 receptor agonism, primary screen; MrgX1-HEK293 cells, Fluo-4 calcium fluorescence, agonist mode; stronger effect = higher value; B-score at 10 µM; 0.44% of 310,000 active; AID 588627;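 active = calcium response B-score plate-corrected fluorescence ratio at least 3 library SD, with starting fluorescence B-score inside 5 SD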
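Material: MrgX1-expressing HEK293 cells / Dosing: compound as first of three additions / Incubation: overnight seeding, then 1 h dark dye loading / Signal: Fluo-4 NW calcium fluorescence / Evaluation: B-scored fluorescence response ratio / Benchmarks: positive and negative control wells on each plate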
RGS4 inh: human RGS4 inhibition | P49798 | HEK293 M3R/RGS4 inducible, Fluo-4 calcium flux; stronger effect = higher value; triggered by carbachol at its EC20 | B-score at 10 µM | 0.45% of 310,000 active | AID 463165;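 active = B-score, a plate-corrected calcium signal, over three deviations above library mean, with baseline fluorescence within five deviations of library mean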;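 also: RGS4 expression induced by doxycycline in cells with stable M3 receptor; B-score is computed from the integrated fluorescence ratio over baseline after carbachol; higher B-score means a larger calcium signal and so more RGS4 inhibition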
Target sequence (P49798 whole entry, looked up): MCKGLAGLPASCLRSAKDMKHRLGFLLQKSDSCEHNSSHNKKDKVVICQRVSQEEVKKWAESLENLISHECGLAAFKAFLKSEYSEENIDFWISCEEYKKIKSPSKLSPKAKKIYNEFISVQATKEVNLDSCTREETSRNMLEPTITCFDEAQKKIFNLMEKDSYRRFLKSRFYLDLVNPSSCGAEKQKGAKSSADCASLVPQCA
RGS4 pot: RGS4 potentiation or activation. HEK293 M3R/inducible RGS4, carbachol calcium flux Fluo4; stronger effect = lower value. B-score at 10 µM. AID 463111. 0.92% of 310,000 active;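 active = B-score of the integrated calcium signal more than 4 SD below the library mean, with starting fluorescence not abnormally high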;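 also: negative B-score means reduced calcium response which marks RGS4 activation or potentiation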
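Assay system: HEK293 FlpIn-TREx cells, stable M3R, doxycycline-inducible RGS4 / Probe or stimulus: carbachol, ECmax concentration / Times: overnight RGS4 induction, 30 min dye load 37 °C, 20 min compound RT / Signal: kinetic calcium fluorescence imaging with Fluo4-AM dye, 2 µM / Measure: Agonist-evoked peak-minus-minimum fluorescence over baseline, integrated ratio, B score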
MrgX1 antagonist: antagonists of human MrgX1 receptor | B-score at 10 µM | Q96LB2 | 1.3% of 310,000 active | MRGX1-HEK293 calcium flux, Fluo-4, BAM8-22 antagonism; stronger effect = lower value;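 active = calcium-response B-score plate-corrected more than 3 library SD below zero, starting fluorescence within 5 deviations, no agonist response on first addition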;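 also: peak minus trough fluorescence over baseline after final BAM8-22 challenge near maximal dose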
RGS4 inh valid: RGS4 inhibitor validation | HEK293 M3R/RGS4, carbachol calcium Fluo-4 fluorescence; carbachol added at its EC20; 0 = buffer wells, 100 = carbachol control | shares compounds with RGS4 inh | 65% of 1,700 active | calcium response, % at 10 µM;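 active = duplicate-averaged calcium response above the buffer-only control mean plus 5 SD of those controls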;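 also: integrated fluorescence ratio F max minus min over baseline F0; higher response in RGS4-induced cells means RGS4 inhibition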
RGS4 uninduced: counter-screen for RGS4 inhibitors: effect in non-induced cells | 20% of 1,900 active | shares compounds with RGS4 inh | HEK293 M3R non-induced, carbachol calcium Fluo-4; submaximal (EC20) carbachol stimulus; buffer wells 0%, carbachol control wells 100% | activity (percent), % at 10 µM | AID 493000; call rule not given here;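 also: RGS4 induction absent so cells express M3R without RGS4; higher means more calcium signal and flags a non-specific hit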
RGS4 inh ctr2: signal in non-induced cells without carbachol, RGS4 inhibitor counter-screen. shares compounds with RGS4 inh. HEK293 M3R/RGS4 non-induced, Fluo-4 calcium, no carbachol; normalised: buffer wells 0%, carbachol wells 100%. calcium response (agonist-mode artifact), % at 10 µM. 22% of 1,900 active. AID 493001;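 active = duplicate-averaged calcium rise in uninduced cells above buffer wells' mean plus 5 SD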
Of the large screens only hits and unclear results are named; the others gave an inactive call (follow-up assays come after a bar, where shown). Rows were chosen to be rich in hits. Some 3.5% of all compounds tested hit in one or more screens of this group.

COc1ccc(C2(c3ccc(O)cc3O)CC(c3ccccc3Cl)NC(=S)N2)cc1 (centres undefined)	RGS4 inh 10 | RGS4 inh valid 36% | RGS4 uninduced inactive | RGS4 inh ctr2 inactive
CCCc1c(-c2ccc(O)cc2)nn(-c2ccc(O)cc2)c1-c1ccc(O)cc1	none
CCOC(=O)C1(Cc2ccccc2C)CCCN(C(=O)c2ccoc2)C1 (centres undefined)	none
CCOc1ccc(/C=c2\sc3nc(-c4ccco4)nn3c2=O)cc1OCC	RGS4 inh 5.96 | RGS4 inh valid 8.5% | RGS4 uninduced inactive | RGS4 inh ctr2 133.0%
O=C(Cn1c(NCCCO)nc2ccccc21)c1ccc(F)cc1	none
CCOC(=O)C1=C(c2ccccc2)NC(N)=NC1c1ccc(OCc2ccc(Cl)cc2)c(OC)c1 (centres undefined)	RGS4 inh 8.93 | RGS4 inh valid 31.5% | RGS4 uninduced inactive | RGS4 inh ctr2 33.5%
Oc1ccc(C[C@@H]2CNC(=S)N2CCCCC2CCCCC2)cc1	RGS4 inh 5.3 | RGS4 inh valid 18% | RGS4 uninduced inactive | RGS4 inh ctr2 inactive
O=C(Nc1cc(C(F)(F)F)ccc1N1CCOCC1)c1n[nH]c(=O)c2ccccc12	RGS4 inh 7.5 | RGS4 inh valid 24% | RGS4 uninduced inactive | RGS4 inh ctr2 inactive
O=C1COc2ccc(C(=O)COC(=O)Cc3ccsc3)cc2N1	none
CC[n+]1c(/C=C/Nc2ccccc2)sc2ccccc21	none
COc1cc(C(=O)NCC(c2ccco2)N2CCc3ccccc3C2)cc(OC)c1OC (centres undefined)	none
COc1ccc(-c2oc(NC(=O)CCl)c(C#N)c2-c2ccc(OC)cc2)cc1	RGS4 inh 11 | RGS4 inh valid 58% | RGS4 uninduced inactive | RGS4 inh ctr2 inactive
O=C(CC1C(=O)NCCN1Cc1cccc(C(F)(F)F)c1)NC1CCCCCC1 (centres undefined)	none
Cc1c(Cc2ccccc2)c(=O)oc2cc(O)cc(O)c12	RGS4 inh 5.5 | RGS4 inh valid 10% | RGS4 uninduced inactive | RGS4 inh ctr2 inactive
Oc1c(-c2cc(-c3ccco3)[nH]n2)ccc2ccccc12	RGS4 inh 12.2 | RGS4 inh valid 30.5% | RGS4 uninduced 31.0% | RGS4 inh ctr2 inactive
CCSc1n[nH]c2nc3c(c(=O)n12)C1(CCCCC1)Cc1ccccc1-3	none | RGS4 uninduced inactive | RGS4 inh ctr2 inactive
CC(=O)N1CCc2cc(S(=O)(=O)NC(C(=O)NC(C)c3ccccc3)C(C)C)ccc21 (centres undefined)	none | RGS4 inh valid inactive | RGS4 uninduced inactive | RGS4 inh ctr2 inactive
Fc1ccc(Br)cc1C1C=C(c2ccc(Br)cc2)Nc2ncnn21 (centres undefined)	none
CSc1n[nH]c2nc3c(c(=O)n12)C1(CCCCC1)Cc1ccccc1-3	RGS4 inh 4.7 | RGS4 inh valid 12% | RGS4 uninduced inactive | RGS4 inh ctr2 inactive
CSc1ccccc1N=CC1=C(O)CC(C)(C)CC1=O	none
c1ccc(Nc2nc(N3CCCCC3)nc(N3CCNCC3)n2)cc1	none | RGS4 inh valid inactive | RGS4 uninduced inactive | RGS4 inh ctr2 16%
O=C(c1ccc(COCC(F)(F)F)o1)N1CCCC1	RGS4 inh 5.91 | RGS4 inh valid inactive | RGS4 uninduced inactive | RGS4 inh ctr2 inactive
CCOc1ccc(-c2c(C(=O)N/N=C/c3ccc(C)cc3)nnn2-c2nonc2N)cc1	none | RGS4 inh valid inactive | RGS4 uninduced inactive | RGS4 inh ctr2 inactive
CC(CC(=O)Nc1ccc(S(=O)(=O)Nc2ncccn2)cc1)c1ccccc1 (centres undefined)	none | RGS4 inh valid inactive | RGS4 uninduced inactive | RGS4 inh ctr2 inactive
